Measurements pooled from the literature.
Lines come from different studies, so protocols differ.

Compound | target or system | test | system | setting | quantity | result
C[C@H](Cn1cnc2c(N)ncnc21)OCP(=O)(O)O | MT4 | cell growth or viability, MTT |  | 5 days | CC50 | 6.73 µg/mL
COc1cccc2c1C(=O)c1c(O)c3c(c(O)c1C2=O)C[C@@](O)(C(=O)CO)C[C@@H]3O[C@H]1C[C@H](N)[C@H](O)[C@H](C)O1 | BJ | cell growth or viability |  |  | IC50 | 0.1 µM
C=C(CCO)Cn1cnc2c(=O)[nH]c(N)nc21 | MT4 | cell growth or viability, MTT |  | 7 days | CC50 | > 100 µM
COc1cc(/C=C/C(=O)OCCCc2ccc(O[C@H](COC(=O)/C=C/c3ccc(O)c(OC)c3)[C@@H](OC)c3ccc(O)c(OC)c3)c(OC)c2)ccc1O | MT4 | cell growth or viability |  | 72 h | CC50 | > 10 µM
N=C(N)c1ccc(OCCCCCCCOc2ccc(C(=N)N)cc2)cc1 |  | haemolysis | sheep | 200 µg/mL, 20 h | haemolysis | 9.2%
Cc1ccnc2c1NC(=O)c1cccnc1N2C1CC1 | MT4 | cell growth or viability, MTT |  | 5 days | CC50 | 0.82 µg/mL
Cc1ccc2c(c1)nc(/C=C/c1cccc3cccnc13)n2-c1ccccc1 |  | metabolic stability | rat, liver microsomes | 1.5 µM, 45 min | compound remaining | 17.8%
N=C(N)c1ccccc1OCc1cccc(COc2ccccc2C(=N)N)c1 |  | haemolysis | sheep | 200 µg/mL, 1 h | haemolysis | 0%
Nc1ncnc2c1ncn2[C@@H]1C=C[C@@]2(CO)C[C@@H]12 | MT4 | cell growth or viability, MTT |  | 5 days | CC50 | > 100 µg/mL
Cc1ncsc1-c1ccc(CNC(=O)[C@@H]2C[C@@H](O)CN2C(=O)[C@@H](NC(=O)CCCCCCCCCCNC(=O)O[C@H]2C[C@@H](C)C=C3C=C[C@H](C)[C@H](CC[C@@H]4C[C@@H](O)CC(=O)O4)[C@H]32)C(C)(C)C)cc1 |  | metabolic stability | mouse, liver microsomes | 1 µM, 5 min, pH 7.4 | compound remaining | 41.2%
N=C(N)c1ccc(OCc2ccc(COc3ccc(C(=N)N)cc3)cc2)cc1 |  | haemolysis | sheep | 200 µg/mL, 20 h | haemolysis | 0.4%
CC(=O)Nc1nnc(N2CCN([C@@H](C)c3ccc4c(c3)OCO4)CC2)s1 |  |  | dog, plasma | 1 µM | fraction unbound | 0.125
N=C(N)c1ccc(OCCSCCOc2ccc(C(=N)N)cc2)cc1 |  | haemolysis | sheep | 200 µg/mL, 20 h | haemolysis | 0%
O=c1ccn([C@@H]2C=C[C@@]3(CO)C[C@@H]23)c(=O)[nH]1 | MT4 | cell growth or viability, MTT |  | 5 days | CC50 | > 100 µg/mL
CON=C(N)c1ccc(-c2ccc(-c3ccc(C(N)=NOC)cc3)o2)cc1 | Cytochrome P450 2J2 (CYP2J2, Homo sapiens, UniProt P51589) | enzyme activity, substrate |  |  | Km | 0.9 µM
